Laboratory results published in ChEMBL document CHEMBL1135936, “6-[2-(Phosphonomethoxy)alkoxy]pyrimidines with antiviral activity” (J Med Chem, 2002).
In brackets after ≈: the same amount, converted by molar mass.

How the values were obtained:
CCRF-CEM [1] = test: Inhibition of Human immunodeficiency virus (HIV) -1 III B strain induced cytopathicity in CEM cell line; format: functional, cell-based
Summary of the method: (§1)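 CEM cells were infected with 100 CCID50 per mL of HIV-1 (IIIB) or HIV-2 (ROD). Cells were seeded into wells containing dilutions of compound and incubated 4 days at 37 °C. CEM giant cell formation was then examined microscopically.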

CCRF-CEM [2] = test: Inhibition of Human immunodeficiency virus (HIV)-2 ROD strain induced cytopathicity in CEM cell line; format: functional, cell-based; summary of the method: as §1
[3] = system: Moloney murine sarcoma virus; test: Inhibition of moloney sarcoma virus (MSV) induced cytopathicity in C3H/3T3 embryo fibroblast cells; format: functional, organism-based
Summary of the method: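 C3H/3T3 murine embryo fibroblasts were seeded in 48-well plates and infected 24 h later with 80 focus-forming units of MSV. MSV stock was prepared from tumours in NMRI mice. Virus adsorbed for 10-120 min at 37 °C, then fresh medium with compound dilutions was added. Transformation was examined microscopically after 6 days.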

E6SM [4] = test: Inhibition of Herpes simplex virus-1, KOS strain induced cytopathicity in E6SM cell line; format: functional, cell-based; conditions: Homo sapiens
Summary of the method: (§2)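 Inhibition of virus-induced cytopathicity in confluent cell cultures in 96-well plates inoculated with 100 CCID50 of virus; 1 CCID50 is the virus dose infecting 50% of cultures. EC50 is based on reduction of cytopathicity.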

E6SM [5] = test: Inhibition of Herpes simplex virus-2 (G strain) induced cytopathicity in E6SM cell line; format: functional, cell-based; conditions: Homo sapiens; summary of the method: as §2
E6SM [6] = test: Inhibition of thymidine kinase deficient Herpes simplex virus-1 VMW 1837 strain induced cytopathicity in E6SM cell line; format: functional, cell-based; conditions: Homo sapiens; summary of the method: as §2
Human alphaherpesvirus 3 = test: Inhibition of Thymidine kinase deficient (TK-) Varicella-Zoster virus (VZV) 07/1 strain induced cytopathicity n HEL cell line; format: functional, organism-based; conditions: Human alphaherpesvirus 3, tk-07, HEL; summary of the method: as §2
HEL [7] = test: Inhibition of Thymidine kinase deficient (TK-) Varicella-Zoster virus (VZV) YS/R strain induced cytopathicity in HEL cell line; format: functional, cell-based; conditions: Homo sapiens; summary of the method: as §2
HEL [8] = test: Inhibition of Varicella-Zoster virus (VZV) OKA strain induced cytopathicity in HEL cell line; format: functional, cell-based; conditions: Homo sapiens; summary of the method: as §2
HEL [9] = test: Inhibition of Varicella-Zoster virus (VZV) YS strain induced cytopathicity in HEL cell line; format: functional, cell-based; conditions: Homo sapiens; summary of the method: as §2
CCRF-CEM [10] = test: (§3) In vitro cytotoxicity against CCRF-CEM T lymphoblastoid cells; format: functional, Homo sapiens
Summary of the method: (§4)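 Cells were grown for 72 h at a constant compound concentration of 10 µM, then counted. Growth inhibition is given relative to cell counts in control cultures grown in medium without compound. Lines: mouse L1210 and L929, human HeLaS3 and CCRF-CEM.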

HeLa [11] = test: (§5) In vitro cytotoxicity against human cervix carcinoma HeLa S3 cells; format: functional; parameters: concentration or dose not given beside the values; summary of the method: as §4
L929 [12] = test: (§6) In vitro cytotoxicity against murine L929 cells; format: functional, Mus musculus; summary of the method: as §4
L1210 [13] = test: (§7) In vitro cytotoxicity against L1210 mouse leukemia cells; format: functional; summary of the method: as §4
CCRF-CEM [14] = test: as §3; format: functional, Homo sapiens; parameters: concentration or dose not given beside the values; summary of the method: as §4
L929 [15] = test: as §6; format: functional, Mus musculus; parameters: concentration or dose not given beside the values; summary of the method: as §4
L1210 [16] = test: as §7; format: functional; parameters: concentration or dose not given beside the values; summary of the method: as §4
unidentified adenovirus [17] = test: In vitro antiadenovirus activity; format: functional, organism-based
Summary of the method: (§8)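 HEL fibroblasts, confluent, infected on day 0 with 100 CCID50 of human adenovirus type 2 or type 3. After 2 h adsorption at 37 °C, virus was removed and replaced by serial compound dilutions. Cytopathic effect was scored microscopically on day 7-10 p.i. to derive EC50 and minimum cytotoxic concentration.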

HEL [18] = test: Inhibitory activity against HEL cell proliferation; format: functional, cell-based; conditions: Homo sapiens
HeLa [19] = test: as §5; format: functional; summary of the method: as §4
unidentified adenovirus [20] = test: Effective concentration for the inhibition of adenovirus; format: functional, organism-based; summary of the method: as §8

## CN(C)c1cc(O)nc(N)n1
CCRF-CEM [1]
  EC50: > 100 µg/mL
CCRF-CEM [2]
  EC50: > 100 µg/mL
[3]
  EC50: 132 µg/mL (≈ 856 µM)
E6SM [4]
  EC50: > 400 µg/mL
E6SM [5]
  EC50: > 400 µg/mL
E6SM [6]
  EC50: > 400 µg/mL
Human alphaherpesvirus 3
  EC50: > 50 µg/mL
HEL [7]
  EC50: > 50 µg/mL
HEL [8]
  EC50: > 50 µg/mL
HEL [9]
  EC50: > 50 µg/mL

## Nc1nc(OCCOCP(=O)(O)O)cc(=O)n1CCOCP(=O)(O)O
CCRF-CEM [10]
  Control: 101%
CCRF-CEM [1]
  EC50: > 100 µg/mL
CCRF-CEM [2]
  EC50: > 100 µg/mL
[3]
  EC50: 107 µg/mL (≈ 265 µM)
E6SM [4]
  EC50: > 400 µg/mL
E6SM [5]
  EC50: > 400 µg/mL
E6SM [6]
  EC50: > 400 µg/mL
Human alphaherpesvirus 3
  EC50: > 50 µg/mL
HEL [7]
  EC50: > 50 µg/mL
HEL [8]
  EC50: > 50 µg/mL
HEL [9]
  EC50: > 50 µg/mL
HeLa [11]
  Control: 72%
L929 [12]
  Control: 77%
L1210 [13]
  Control: 80%

## CC(C)OP(=O)(COCCOc1cc(N)ncn1)OC(C)C
CCRF-CEM [1]
  EC50: > 20 µg/mL
CCRF-CEM [2]
  EC50: > 20 µg/mL
E6SM [4]
  EC50: > 400 µg/mL
E6SM [5]
  EC50: > 400 µg/mL
E6SM [6]
  EC50: > 400 µg/mL
Human alphaherpesvirus 3
  EC50: > 50 µg/mL
HEL [7]
  EC50: > 50 µg/mL
HEL [8]
  EC50: > 50 µg/mL
HEL [9]
  EC50: > 50 µg/mL

## Nc1cc(SCCOCP(=O)(O)O)nc(N)n1
CCRF-CEM [14]
  Control: 89%
CCRF-CEM [1]
  EC50: 5.5 µg/mL (≈ 19.6 µM)
CCRF-CEM [2]
  EC50: 3 µg/mL (≈ 10.7 µM)
[3]
  EC50: 1.7 µg/mL (≈ 6.07 µM)
E6SM [4]
  EC50: 29 µg/mL (≈ 103 µM)
E6SM [5]
  EC50: ≥ 80 µg/mL
E6SM [6]
  EC50: 48 µg/mL (≈ 171 µM)
Human alphaherpesvirus 3
  EC50: 20 µg/mL (≈ 71.4 µM)
HEL [7]
  EC50: 15 µg/mL (≈ 53.5 µM)
HEL [8]
  EC50: 7.5 µg/mL (≈ 26.8 µM)
HEL [9]
  EC50: 7 µg/mL (≈ 25 µM)
HeLa [11]
  Control: 98%
L929 [15]
  Control: 88%
L1210 [16]
  Control: 83%
Unidentified adenovirus [17]
  EC50: 78 µg/mL (≈ 278 µM)
HEL [18]
  EC50: 50 µg/mL (≈ 178 µM)

## Cc1cc(=O)n(CCOCP(=O)(O)O)c(N)n1
CCRF-CEM [14]
  Control: 100%
CCRF-CEM [1]
  EC50: > 100 µg/mL
CCRF-CEM [2]
  EC50: > 100 µg/mL
[3]
  EC50: 122 µg/mL (≈ 464 µM)
E6SM [4]
  EC50: > 400 µg/mL
E6SM [5]
  EC50: > 400 µg/mL
E6SM [6]
  EC50: > 400 µg/mL
Human alphaherpesvirus 3
  EC50: > 50 µg/mL
HEL [7]
  EC50: > 50 µg/mL
HEL [8]
  EC50: > 50 µg/mL
HEL [9]
  EC50: > 50 µg/mL
HeLa [11]
  Control: 83%
L929 [15]
  Control: 81%
L1210 [16]
  Control: 95%

## CN(C)c1cc(OCCOCP(=O)(O)O)nc(N)n1
CCRF-CEM [14]
  Control: 104%
CCRF-CEM [1]
  EC50: > 100 µg/mL
CCRF-CEM [2]
  EC50: > 100 µg/mL
[3]
  EC50: 133 µg/mL (≈ 455 µM)
E6SM [4]
  EC50: > 400 µg/mL
E6SM [5]
  EC50: > 400 µg/mL
E6SM [6]
  EC50: > 400 µg/mL
Human alphaherpesvirus 3
  EC50: > 50 µg/mL
HEL [7]
  EC50: > 50 µg/mL
HEL [8]
  EC50: > 50 µg/mL
HEL [9]
  EC50: > 50 µg/mL
HeLa [11]
  Control: 89%
L929 [15]
  Control: 104%
L1210 [16]
  Control: 88%

## Nc1cc(=O)n(CCOCP(=O)(O)O)cn1
CCRF-CEM [14]
  Control: 86%
CCRF-CEM [1]
  EC50: > 100 µg/mL
CCRF-CEM [2]
  EC50: > 100 µg/mL
[3]
  EC50: 138 µg/mL (≈ 554 µM)
E6SM [4]
  EC50: > 400 µg/mL
E6SM [5]
  EC50: > 400 µg/mL
E6SM [6]
  EC50: > 400 µg/mL
Human alphaherpesvirus 3
  EC50: > 50 µg/mL
HEL [7]
  EC50: > 50 µg/mL
HEL [8]
  EC50: > 50 µg/mL
HEL [9]
  EC50: > 50 µg/mL
HeLa [11]
  Control: 94%
L929 [15]
  Control: 90%
L1210 [16]
  Control: 98%

## Cc1cc(OCCOCP(=O)(O)O)nc(N)n1
CCRF-CEM [14]
  Control: 95%
CCRF-CEM [1]
  EC50: > 100 µg/mL
CCRF-CEM [2]
  EC50: > 100 µg/mL
[3]
  EC50: 89 µg/mL (≈ 338 µM)
E6SM [4]
  EC50: > 400 µg/mL
E6SM [5]
  EC50: > 400 µg/mL
E6SM [6]
  EC50: > 400 µg/mL
Human alphaherpesvirus 3
  EC50: > 50 µg/mL
HEL [7]
  EC50: > 50 µg/mL
HEL [8]
  EC50: > 50 µg/mL
HEL [9]
  EC50: > 50 µg/mL
HeLa [11]
  Control: 87%
L929 [15]
  Control: 85%
L1210 [16]
  Control: 99%

## Nc1cc(O)nc(SCCOCP(=O)(O)O)n1
CCRF-CEM [1]
  EC50: > 100 µg/mL
CCRF-CEM [2]
  EC50: > 100 µg/mL
[3]
  EC50: 72 µg/mL (≈ 256 µM)
E6SM [4]
  EC50: 240 µg/mL (≈ 853 µM)
E6SM [5]
  EC50: > 400 µg/mL
E6SM [6]
  EC50: > 400 µg/mL
Human alphaherpesvirus 3
  EC50: > 50 µg/mL
HEL [7]
  EC50: > 50 µg/mL
HEL [8]
  EC50: > 50 µg/mL
HEL [9]
  EC50: > 50 µg/mL

## Nc1nc(NC2CC2)cc(OCCOCP(=O)(O)O)n1
CCRF-CEM [10]
  Control: 87%
CCRF-CEM [1]
  EC50: > 100 µg/mL
CCRF-CEM [2]
  EC50: > 100 µg/mL
[3]
  EC50: > 40 µg/mL
E6SM [4]
  EC50: 240 µg/mL (≈ 789 µM)
E6SM [5]
  EC50: > 80 µg/mL
E6SM [6]
  EC50: 240 µg/mL (≈ 789 µM)
Human alphaherpesvirus 3
  EC50: > 50 µg/mL
HEL [7]
  EC50: > 50 µg/mL
HEL [8]
  EC50: > 20 µg/mL
HEL [9]
  EC50: > 50 µg/mL
HeLa [19]
  Control: 88%
L929 [12]
  Control: 93%
L1210 [13]
  Control: 71%

## Nc1ncnc2c1ncn2CCOCP(=O)(O)O [ADEFOVIR]
CCRF-CEM [1]
  EC50: 1.8 µg/mL (≈ 6.59 µM)
CCRF-CEM [2]
  EC50: 2.5 µg/mL (≈ 9.15 µM)
[3]
  EC50: 0.25 µg/mL (≈ 0.915 µM)
E6SM [4]
  EC50: 7 µg/mL (≈ 25.6 µM)
E6SM [5]
  EC50: 7 µg/mL (≈ 25.6 µM)
E6SM [6]
  EC50: 7 µg/mL (≈ 25.6 µM)
Human alphaherpesvirus 3
  EC50: 10 µg/mL (≈ 36.6 µM)
HEL [7]
  EC50: 10 µg/mL (≈ 36.6 µM)
HEL [8]
  EC50: 10 µg/mL (≈ 36.6 µM)
HEL [9]
  EC50: 10 µg/mL (≈ 36.6 µM)

## Nc1nc(N)c2ncn(CCOCP(=O)(O)O)c2n1 [PMEDAP]
Unidentified adenovirus [20]
  EC50: 47 µg/mL (≈ 163 µM)
